Data from PMC8905034 (Acta Pharmacologica Sinica, 2022).
Values belong to the compound of their own block, whether it stands above or below them.

What was measured:
[1] = target: T1, BRD4(1) (Homo sapiens, UniProt O60885); test: Thermal shift assay; format: binding
[2] = target: T1, BRD4(1); test: Alphascreen assay against BRD4; format: biochemical
[3] = tested on: CDK6; test: qRT-PCR of CDK6 mRNA in MV4-11; format: cell-based, human; conditions: MV4-11, 48 h, 1 μM, 5 μM and 10 μM vs control
Method in brief: (§1)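 Log-phase cells seeded at 5000 per well, grown 12 h, then given a range of test compound concentrations for 48 h, in triplicate wells. RNA extracted with TRIzol; reverse transcription with iScript (25 °C 5 min, 42 °C 30 min, 85 °C 5 min). EvaGreen qPCR used gene-specific primers. Expression by 2−ΔΔCt, normalised to GAPDH; one-way ANOVA with Tukey's test.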

[4] = tested on: c-Myc; test: Western blotting of c-Myc in MV4-11; format: cell-based, human; conditions: MV4-11, 48 h, Western blot
Method in brief: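 MV4-11 cells treated 48 h with several compound concentrations, then lysed 30 min on ice in RIPA with PMSF and cleared at 12,000 r/min, 4 °C. Protein quantified by BCA, run on 8% SDS-PAGE, blotted to PVDF and blocked in 5% milk/TBST. Probed with anti-c-Myc (1:1000, 4 °C overnight) and HRP anti-rabbit (1:50000, 1 h), then ECL. Densitometry relative to GAPDH; ANOVA/Tukey.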

[5] = tested on: MV4-11 cells; test: Apoptosis analysis by flow cytometry; format: cell-based, human; conditions: MV4-11, 1 μM, 5 μM and 10 μM vs control
Method in brief: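 Harvested cells washed in cold PBS and resuspended at 10^6/mL in 1× Annexin binding buffer. Stained with Alexa Fluor 488 Annexin V plus propidium iodide (100 μg/mL working solution) for 15 min at room temperature in the dark, then analysed by flow cytometry. Groups compared by one-way ANOVA with Tukey's test.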

[6] = tested on: c-Myc; test: qRT-PCR of c-Myc mRNA in MV4-11; format: cell-based, human; conditions: MV4-11, 48 h, 1 μM, 5 μM and 10 μM vs control
Method in brief: as §1

[7] = tested on: MV4-11 cells; test: Cell cycle analysis by flow cytometry; format: cell-based, human; conditions: MV4-11, 48 h
Method in brief: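 Cells seeded at 5 × 10^3 per well, grown 12 h, then exposed to graded test compound concentrations or DMSO for 48 h at 37 °C. Fixed overnight in 70% ethanol at 4 °C. RNase A (about 50 μg/mL final) at 37 °C for 30 min, then PI (about 65 μg/mL final) on ice in the dark for 30 min. Flow cytometry within 1 h; one-way ANOVA with Tukey's test.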

SMILES: CCc1noc2cc(OC)c(NS(=O)(=O)CC)cc12 [Compound 11a, N-(3-Ethyl-6-methoxybenzo[d]isoxazol-5-yl)ethanesulfonamide]
- binding activity to BRD4 (TSA), in words [1]: moderate binding activity

SMILES: CCc1noc2cc(OC)c(NS(=O)(=O)c3ccc(OC)cc3)cc12 [Compound 11r, N-(3-Ethyl-6-methoxybenzo[d]isoxazol-5-yl)-4-methoxybenzenesulfonamide]
- mRNA expression of CDK6 [3]: decreased significantly
- c-Myc expression at the protein level [4]: remarkable dose-dependent decrease
- apoptosis rate, in words [5]: significantly increased
- mRNA expression of c-Myc [6]: decreased significantly
- cell cycle arrest, in words [7]: induce cell cycle arrest in G0/G1 phase in a dose-dependent manner

SMILES: CCc1noc2cc(OC)c(NS(=O)(=O)c3cccnc3)cc12 [Compound 11z, N-(3-Ethyl-6-methoxybenzo[d]isoxazol-5-yl)pyridine-3-sulfonamide]
- binding activity to BRD4 (TSA), in words [1]: good binding activities

Further lines, results first:

- binding activity to BRD4 (TSA), in words [1]: moderate activity
SMILES: CCc1noc2cc(OC)c(NS(=O)(=O)c3ccccc3)cc12 [Compound 11d, N-(3-Ethyl-6-methoxybenzo[d]isoxazol-5-yl)benzenesulfonamide]

- IC50 [2]: 94 nM
SMILES: CCc1noc2cc(OC)c(NS(=O)(=O)c3ccccc3OC)cc12 [Compound 11h, N-(3-Ethyl-6-methoxybenzo[d]isoxazol-5-yl)-2-methoxybenzenesulfonamide]

- binding activity to BRD4 (TSA), in words [1]: good binding activities
SMILES: CCc1noc2cc(OC)c(NS(=O)(=O)c3cccs3)cc12 [Compound 11y, N-(3-Ethyl-6-methoxybenzo[d]isoxazol-5-yl)thiophene-2-sulfonamide]
